# Most compounds without a hit are left out; they make up all but 2% or so of the library.
# FID counter – compounds displacing fluorescent DNA intercalator, primary screen, artefact control for HCV NS3 helicase inhibitor project, biochemical, FID fluorescence; DNA fluorescent intercalator displacement; inhibition, % at 7.9 µM; actives 0.17% (n = 290,000); in the data active = inhibition above about 37%;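 note: 0% = vehicle and 100% = reference compound; higher means more ethidium bromide displaced from hairpin DNA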
# NS3 helicase inh – inhibitors of HCV NS3 helicase, primary screen, biochemical, Cy5 molecular beacon fluorescence; inhibition, % at 10.9 µM; Hepatitis C virus NS3 helicase; actives 0.56% (n = 290,000); NS3 helicase DNA unwinding;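 active = inhibition above the mean of all tested compounds plus 3 SD, set per campaign, cut at about 35% in these data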;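 note: 0% = DMSO wells and 100% = thioflavine S control wells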
#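 assay system = NS3 helicase fragment of HCV | buffer or medium = MOPS pH 6.5, MgCl2, DTT, Tween20, BSA | timing = 60 min unwinding reaction at 25 °C after ATP addition | signal = Cy5 beacon fluorescence read at start and 1 h | read-out basis = % inhibition of unwinding | control set = low DMSO, high thioflavine S at 110 µM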
# eIF4H inh – human eIF4H binding inhibitors, primary screen, translation initiation inhibitor project, biochemical, uHTS, fluorescence polarization. Eukaryotic translation initiation factor 4H (Homo sapiens), Q15056. eIF4H fluorescence polarization binding assay. inhibition, % at 35 µM. actives 0.94% (n = 290,000);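 note: calls also rest on retests at 20 µM and on dose response follow-up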
# MLLE-PAM2 inh – inhibitors of PABP1 MLLE–PAM2 peptide binding, primary screen, biochemical, fluorescence polarization, FITC-PAM2, GST-MLLE. Polyadenylate-binding protein 1 (Homo sapiens), P11940. inhibition, % at 20 µM. actives 0.36% (n = 360,000). AID 588489, 2011; in the data active = inhibition above about 35%, passing the limit was not always enough;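 note: plate controls were DMSO wells with GST-MLLE for no effect and wells lacking GST-MLLE protein for full effect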
# Target sequence (P11940 whole entry, looked up): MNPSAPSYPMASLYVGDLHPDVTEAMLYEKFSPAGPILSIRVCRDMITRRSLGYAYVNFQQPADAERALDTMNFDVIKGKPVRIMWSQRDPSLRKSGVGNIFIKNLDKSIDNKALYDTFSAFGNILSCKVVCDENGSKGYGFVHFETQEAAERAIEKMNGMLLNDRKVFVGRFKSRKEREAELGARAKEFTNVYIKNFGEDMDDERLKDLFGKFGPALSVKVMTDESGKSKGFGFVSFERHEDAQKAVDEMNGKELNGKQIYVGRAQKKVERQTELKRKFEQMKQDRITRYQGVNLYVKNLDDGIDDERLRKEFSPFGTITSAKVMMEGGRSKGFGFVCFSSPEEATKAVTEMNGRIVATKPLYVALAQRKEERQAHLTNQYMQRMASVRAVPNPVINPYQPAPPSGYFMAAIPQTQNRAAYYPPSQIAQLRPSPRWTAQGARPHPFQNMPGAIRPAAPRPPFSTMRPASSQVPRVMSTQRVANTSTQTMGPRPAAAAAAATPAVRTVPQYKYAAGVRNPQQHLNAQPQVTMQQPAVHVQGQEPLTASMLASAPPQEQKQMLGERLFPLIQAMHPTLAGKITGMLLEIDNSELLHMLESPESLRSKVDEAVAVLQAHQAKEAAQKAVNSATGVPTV
# PABP polyA inh – PABP poly(A) RNA binding inhibitors, primary screen, biochemical, fluorescence polarization, uHTS; Polyadenylate-binding protein 1 (Homo sapiens), P11940; inhibition, % at 35 µM; actives 1% (n = 290,000); AID 2014, 2009;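 note: calls also rest on retests at 20 µM and on dose response follow-up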
# HCV core dimer – inhibitors of HCV core protein dimerization, primary screen, biochemical, TR-FRET, high-throughput; inhibition, % at 5 µM; AID 1899, 2009; TR-FRET GST/Flag-core106 dimerization, 1536-well; actives 0.33% (n = 300,000);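 active = inhibition above the mean of all tested compounds plus 3 SD, set per screening campaign, cut at about 45% in these data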
#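 Material: GST/Flag-tagged HCV core106 proteins. Incubation: 4 h, 22.5 °C incubation. Read-out basis: inhibition (%) from 671 over 617 nm ratio. Measured by: TR-FRET, excitation 340 nm, emission 617 and 671 nm.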
# Starred values were filed as active, the others as inactive; ? = inconclusive; · = no result shown; + = active, no number. Unless noted, the rule behind the calls is not given here.
SMILES,FID counter,NS3 helicase inh,eIF4H inh,MLLE-PAM2 inh,PABP polyA inh,HCV core dimer
c1cc(N2CCCCC2)nc(N2CCCCC2)n1,·,·,·,-1.1,·,·
C=CCC[C@@H](Cc1ccc(F)cc1)C(=O)OC[C@H](C)NC(=O)[C@@H](CC=C)CC(=O)N[C@@H](CO)Cc1ccccc1,·,·,·,-0.4,·,·
CC(=O)Nc1ccc2nc(-c3ccco3)[nH]c2c1,-10.1,0.0,15.4,8.1,10.2,-2.0
Cc1ccc(C)n1-c1ccc(-c2nnco2)cc1,-7.4,-2.1,13.4,-6.0,3.6,67.1*
CCC(C)n1c(=N)c(C#N)cc2c(=O)n3cccc(C)c3nc21 (centres undefined),0.2,-15.8,-1.2,-0.9,8.1,-2.8
O=c1cc(O)c2sc(Nc3ccc(F)c(Cl)c3)nc2[nH]1,-3.3,30.2,25.6,-42.7,3.7,33.1
CCC(C)NC(=O)[C@H]1N2C(=O)c3c(ccc(OC)c3OC)C2SC1(C)C (some centres undefined),-24.4,-8.3,6.2,42.7*,6.6,5.6
O=C(CCl)N1CCCC1c1ccc2c(c1)OCCO2 (centres undefined),1.5,-1.2,3.9,7.0,-1.3,2.7
COc1ccc2c(c1OC)C(=O)N1C2SC[C@H]1C(=O)NC1CCCC1 (some centres undefined),-14.9,7.0,-10.8,41.1*,-1.5,4.9
Oc1ccc(N=Cc2ccc(-c3cccs3)s2)cc1,-1.6,22.1,50.8*,-2.9,13.9,-15.3
O=C(COc1ccccc1)Nc1nnc(-c2ccc3c(c2)CCCC3)o1,-9.7,2.5,8.2,8.2,-3.4,5.9
Cc1occc1-c1nnc(SCC(=O)Nc2ccccn2)o1,-15.4,-5.0,0.0,-14.6,10.6,7.5
Oc1ccc(C=Nc2ccc(N3CCOCC3)cc2)c(O)c1,-0.9,30.4,-1.8,-34.8,3.1,6.9
Cc1sc2ncnc(N/N=C/c3cccc(O)c3)c2c1C,-7.9,-1.1,-2.4,1.3,3.0,-2.4
N#C/C(=C\c1ccc(OC(=O)c2ccc(Br)s2)cc1)c1nc2ccccc2[nH]1,0.8,-2.9,27.2,4.1,3.8,-0.7
CCN1CCN(Cc2c(O)ccc3c2O/C(=C\C=C\c2ccccc2)C3=O)CC1,-20.4,36.2*,54.3,-35.3,0.8,5.2
Nc1c(S(=O)(=O)c2ccccc2)c2nc3ccccc3nc2n1/N=C/c1ccco1,0.4,6.2,64.0,-36.4,32.1*,20.7
Cc1ccc(OCC(=O)NNC(=O)C2CSC3(C)CCC(=O)N23)cc1C (centres undefined),·,·,·,4.2,·,·
CCc1c(O)nc(SCC(=O)Nc2c(C)cccc2C)n(-c2ccc(F)cc2)c1=O,·,·,·,-82.4,·,·
CC(C)CC(C(=O)NC(C)(C)C)N(Cc1ccccc1Cl)C(=O)c1snc(C(N)=O)c1N (centres undefined),-27.4,-22.9,-5.7,-0.8,-6.4,·
COC(=O)c1ccc(CN2CCN(Cc3ccc(F)cc3)C(CCO)C2)cc1 (centres undefined),1.7,2.9,4.7,27.7,-6.2,-4.1
C=C(C)C(=O)Nc1cccc(C2=NOC3(C2)C[C@@H](C(N)=O)N(C(=O)/C=C/CC)C3)c1 (some centres undefined),·,·,84.1*,1.7,56.1*,-67.3
CN(CCCS(=O)(=O)[O-])c1ccc(/C=C/c2ccc3ccccc3[n+]2C)cc1,-19.7,-3.0,9.4,-124.2,35.3,·
Cc1cc(=O)oc(C)c1C(=O)Nc1ccc2ncccc2c1,-4.3,-3.2,125.1*,42.3,118.6,-0.2
CCOc1ccc(-c2cc(C(=O)Nc3ccc(C)c(NS(C)(=O)=O)c3)[nH]n2)c(C)c1,·,·,·,-1.1,·,·
SMILES,FID counter,NS3 helicase inh,eIF4H inh,MLLE-PAM2 inh,PABP polyA inh,HCV core dimer
CCOc1cc(C2C3=C(CCCC3=O)NC3=C2C(=O)CCC3)ccc1OCCO,-1.8,0.3,-8.1,40.7*,7.3,-0.2
O=[N+]([O-])c1cc(CN2CCN(c3cccc(C(F)(F)F)c3)CC2)c2cccnc2c1O,-5.5,16.9,47.0,·,3.8,22.5
COc1ccc2oc(=O)c(C(=O)NCc3ccccc3)cc2c1,-9.6,1.2,-3.4,-0.1,-9.6,-1.2
Cn1cccc1/C=C1\SC(=O)N(c2ccc(O)cc2)C1=O,-2.7,2.3,0.7*,17.4,80.5*,3.0
O=C(COC(=O)c1ccc2ccccc2n1)NC1CCCCC1,·,·,·,0.5,·,·
COc1cc(CNc2ncnc3c2ncn3[C@H]2CN(Cc3ccco3)C[C@@H](CO)O2)cc(OC)c1OC,·,·,·,22.7,·,·
CC1CN=C(NC(=O)c2cccc([N+](=O)[O-])c2)S1 (centres undefined),4.2,4.4,9.1,41.5*,10.3,9.1
O=C(OCC(=O)N1CCN(C(=O)c2ccco2)CC1)c1cc(-c2ccco2)nc2ccccc12,-17.3,5.8,84.9*,19.2,70.0*,68.4*
COc1ccc(NC(=O)CSc2nnc(NC(C)=O)s2)c([N+](=O)[O-])c1,-0.4,5.7,2.0,36.8*,1.7,0.8
CC(=O)c1ccc(NC(=O)C2CCCNC2=O)cc1 (centres undefined),2.0,-3.9,-1.1,40.4*,1.3,-1.5
COc1ccccc1C(=O)NC(CCSC)C(=O)OCC(=O)c1ccc[nH]1 (centres undefined),-18.4,10.5,59.7*,5.3,0.4*,24.1
O=C(O)COc1cccc(/C=C2/SC(=S)N(Cc3ccccc3)C2=O)c1,2.8,9.6,6.1,2.8,-0.2,55.5*
CC1(C(=O)NS(=O)(=O)c2ccc3c(c2)CCO3)CCN1C(=O)C1(c2ccc(Cl)cc2)CCC1 (centres undefined),·,·,·,2.1,·,·
O=C1NN(c2ccc(Cl)c(Cl)c2)C(=O)/C1=C/c1cccc(OC(=O)c2cccs2)c1,12.4,4.3,82.1*,·,55.6*,-5.7
CCCC[n+]1c(C)sc2cc(OC)ccc21,-15.4,1.2,-3.7,-33.9,58.4*,-6.3
O=C(NC(=S)Nc1ccc(NC(=O)c2ccccc2)cc1)c1ccc(F)cc1,-18.3,0.0,-3.9,33.0,8.5,8.9
CCn1c(/C=C/c2ccccc2)nc2ccccc21,-6.7,-1.3,-4.0,8.2,-11.2,2.9
Cc1cc(C=O)c(C)n1-c1ccc(N2CCOCC2)c([N+](=O)[O-])c1,-7.2,-11.1,82.1*,20.9,69.6*,6.5
COc1ccc(OC)c(NC(=O)Nc2nnc([C@@H]3O[C@H](CO)[C@@H](O)[C@H]3O)s2)c1,·,·,·,-4.5,·,·
NNc1nc2c(Cl)ccc(Cl)c2s1,3.0,7.6,61.8*,8.6,3.3*,6.6
Cc1ccc(C2NC(=S)NC3=C2C(=O)CCC3)cc1 (centres undefined),-0.8,-4.7,0.1,-37.0,-7.0,0.8
CC/C=C/C(=O)N1CC2(CC(c3cccc(NC(=O)c4ccccc4)c3)=NO2)C[C@@H]1C(N)=O (some centres undefined),-28.1,-9.6,-7.0,-1.6,1.9,-13.4
C[C@@H]1CN([C@@H](C)CO)C(=O)c2cc(Br)cnc2O[C@H]1CN(C)Cc1cccnc1,·,·,·,5.2,·,·
COc1cccc(NC(=S)N(CCCN2CCN(C)CC2)Cc2ccco2)c1,6.5,-14.2,-4.1,-23.3,-3.5,14.8
Nc1ccccc1SC1CC(=O)N(Cc2ccccc2)C1=O (centres undefined),-2.3,7.3,+,28.2,68.5*,-3.3
CCOCCCn1c(=NC(=O)c2cccs2)c(C#N)cc2c(=O)n3cccc(C)c3nc21,-6.2,1.3,54.8,124.0,33.5*,11.4
